Experimental data as given in ChEMBL document CHEMBL4350958, “Rational Design of Short Peptide Variants by Using Kunitzin-RE, an Amphibian-Derived Bioactivity Peptide, for Acquired Potent Broad-Spectrum Antimicrobial and Improved Therapeutic Potential of Commensalism Coinfection of Pathogens” (J Med Chem, 2019).
Activity calls are given as the source filed them. The rule behind the calls is not given here.

Experiments:
Pseudomonas aeruginosa [1] = assay: Antibacterial activity against Pseudomonas aeruginosa ATCC 27853 at sub-MBC measured after 30 serial passages; format: functional, organism-based
Method in brief: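 P. aeruginosa ATCC 27853 passaged every 24 h by 100-fold dilution in MHB containing sub-MBC drug, for 30 passages. MBC was tested on the cells from each passage. Control cells were passaged in drug-free MHB. Run independently in triplicate with three biological replicates.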

Pseudomonas aeruginosa [2] = assay: Antibacterial activity against gentamicin-resistant Pseudomonas aeruginosa ATCC 27853 measured after 24 hrs; format: functional, organism-based
Method in brief: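 Broth microdilution modified from NCCLS. Mid-log bacteria at (0.5–1) × 10^5 CFU mL−1 in MHB, mixed with peptides serially diluted in 0.2% BSA. Incubated 24 h at 37 °C, read at A492. MIC taken as lowest concentration giving 95% growth inhibition. At least three independent experiments, each with three technical replicates.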

Pseudomonas aeruginosa [3] = assay: Antibacterial activity against melittin-resistant Pseudomonas aeruginosa ATCC 27853 measured after 24 hrs; format: functional, organism-based
Staphylococcus aureus [4] = assay: Antibacterial activity against Staphylococcus aureus ATCC 29213 assessed as ratio of MIC95 in presence of CaCl2 to in absence of CaCl2; format: functional
Method in brief: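 S. aureus ATCC 29213, mid-log, (0.5–1) × 10^5 CFU/mL final in MHB, with or without 2 mM CaCl2 (final). Peptide serially diluted in 0.2% BSA and mixed 1:1 with cells, 24 h at 37 °C. MIC is the lowest concentration inhibiting 95% of growth by A492. Three independent experiments, each with three technical replicates.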

Candida albicans [5] = assay: Antifungal activity against Candida albicans cgmcc2.2086 assessed as ratio of MIC95 in presence of CaCl2 to in absence of CaCl2; format: functional
Method in brief: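 C. albicans cgmcc 2.2086, (0.5–1) × 10^3 CFU/mL final in MOPS-buffered RPMI 1640, with or without 2 mM CaCl2 (final). Peptide serially diluted in 0.2% BSA and mixed 1:1, 48 h at 28 °C. MIC is the lowest concentration inhibiting 95% of growth by A492. Three independent assays, each with three technical replicates.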

Candida albicans [6] = assay: Antifungal activity against Candida albicans cgmcc2.2086 infected in C57BL/6 mouse model of keratitis assessed as reduction in fungal hyphae extention into corneal stroma at 1 to 5 mg/ml administered as topical eye drop every 5 mins for first 4 hrs and every 30 mins for next 7 hrs measured post-last dose by periodic acid schiff staining-based histological analysis; format: functional, organism-based
Candida albicans [7] = assay: Antifungal activity against Candida albicans cgmcc2.2086 infected in C57BL/6 mouse model of keratitis assessed as reduction in fungal colonies in eyeballs at 5 mg/ml administered as topical eye drop every 5 mins for first 4 hrs and every 30 mins for next 7 hrs measured post-last dose by agar plate method relative to control; format: functional; parameters: scale not given: the % may be the effect or the level left
Staphylococcus aureus [8] = assay: Drug uptake in plasma membrane of Staphylococcus aureus ATCC 29213 at MBC measured after 30 mins using FITC-labeled compound by microscopic analysis; format: ADME, organism-based; settings: in vivo, 0.5 h
Method in brief: (§1)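 E. coli ATCC 25922 or S. aureus ATCC 29213 (OD600 0.2) incubated with FITC-labeled peptide at 1×MBC, 37 °C, 30 min. Cells washed, resuspended with PI (10 μg/mL) in PBS, smeared and imaged by superresolution microscopy using 488 and 535 nm filters for FITC and PI. Peptide-free cells served as controls. Three independent scans.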

Escherichia coli [9] = assay: Drug uptake in plasma membrane of Escherichia coli ATCC 25922 at MBC measured after 30 mins using FITC-labeled compound by microscopic analysis; format: ADME, organism-based; settings: in vivo, 0.5 h; method in brief: as §1
Lipopolysaccharide (LPS) = assay: Displacement of BODIPY-TR-cadaverine from Escherichia coli O111:B4 LPS at 16 uM after 1 hr by spectrofluorophotometric method relative to control
Method in brief: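 E. coli O111:B4 LPS (50 μg/mL) preloaded 4 h with BODIPY-TR-cadaverine (5 μg/mL) in 50 mM Tris, pH 7.4. Mixed 1:1 with peptide (1–64 µM series), 1 h at 37 °C, then fluorescence read. Expressed as %ΔF: 0% is probe with LPS and no peptide, 100% is probe with LPS plus 10 μg/mL polymyxin B. Three technical replicates.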

Escherichia coli [10] = assay: Induction of cytoplasmic membrane depolarization in Escherichia coli ATCC 25922 assessed as fluorescence intensity at 4 uM up to 3000 secs by DiSC3-5 dye-based fluorescence spectrophotometric method
Method in brief: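 Mid-log E. coli ATCC 25922 (OD600 0.05) loaded with 0.4 μM DiSC3-5 and 100 mM K+ in 5 mM HEPES pH 7.4 with 20 mM glucose until fluorescence stabilized. Peptide added in a 1-cm cuvette and fluorescence (ex 622, em 670 nm) recorded 0–3000 s. Triplicate, three biological replicates.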

Escherichia coli [11] = assay: Induction of morphological changes in Escherichia coli ATCC 25922 assessed as cell content leakage at MBD measured after 1 hr by scanning electron microscopic analysis; format: functional, organism-based
Staphylococcus aureus [12] = assay: Induction of morphological changes in Staphylococcus aureus ATCC 29213 assessed as hole formation at MBD measured after 1 hr by atomic force microscopic analysis; format: functional, organism-based
Escherichia coli [13] = assay: Induction of morphological changes in Escherichia coli ATCC 25922 assessed as appearance of intracellular empty area at MBD measured after 1 hr by transmission electron microscopic analysis; format: functional, organism-based
Staphylococcus aureus [14] = assay: Induction of morphological changes in Staphylococcus aureus ATCC 29213 assessed as […] at MBD measured after 1 hr by transmission electron microscopic analysis; format: functional, organism-based
Staphylococcus aureus [15] = assay: Induction of morphological changes in Staphylococcus aureus ATCC 29213 assessed as tiny hole formation at MBD measured after 1 hr by transmission electron microscopic analysis; format: functional, organism-based
Staphylococcus aureus [16] = assay: Induction of morphological changes in Staphylococcus aureus ATCC 29213 assessed as sparse distribution of cytoplasm at MBD measured after 1 hr by transmission electron microscopic analysis; format: functional, organism-based
Staphylococcus aureus [17] = assay: Induction of morphological changes in Staphylococcus aureus ATCC 29213 assessed as appearance of intracellular empty areas at MBD measured after 1 hr by transmission electron microscopic analysis; format: functional, organism-based
Staphylococcus aureus [18] = assay: Bactericidal activity against Staphylococcus aureus ATCC 29213 assessed as reduction in bacterial growth at MBC by time-kill assay; format: functional, organism-based
Method in brief: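 Time-kill assay. E. coli ATCC 25922, S. aureus ATCC 29213 or C. albicans cgmcc 2.2086 at a final 0.5-1×10^5 CFU mL-1 treated at 1×MBC/MFC. Aliquots collected at different times to calculate survival, with an untreated control. Mean of three independent experiments, each with three technical replicates.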

Escherichia coli [19] = assay: Induction of outer membrane permeabilization in Escherichia coli ATCC 25922 at 1 to 64 uM by NPN-dye based assay; format: organism-based
Method in brief: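 Mid-log E. coli ATCC 25922 (OD600 0.2) with 10 μM NPN in 5 mM HEPES pH 7.4 with 5 mM glucose for 30 min, background subtracted (ex 350, em 420 nm). Mixed with equal volume of peptide (1 to 64 μM) and fluorescence followed to plateau. Uptake normalised to 10 μg/mL polymyxin B. Three independent experiments, each with three technical replicates.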

Compound	Activity (Pseudomonas aeruginosa [1])	Activity (Pseudomonas aeruginosa [2])	Activity (Pseudomonas aeruginosa [3])	Ratio (Staphylococcus aureus [4])	Ratio (Candida albicans [5])	Activity (Candida albicans [6])	Activity (Candida albicans [7])	Drug uptake (Staphylococcus aureus [8])	Drug uptake (Escherichia coli [9])	Activity (Lipopolysaccharide (LPS))	Flu intensity (Escherichia coli [10])	Activity (Escherichia coli [11])	Activity (Staphylococcus aureus [12])	Activity (Escherichia coli [13])	Activity (Staphylococcus aureus [14])	Activity (Staphylococcus aureus [15])	Activity (Staphylococcus aureus [16])	Activity (Staphylococcus aureus [17])	Activity (Staphylococcus aureus [18])	Activity (Escherichia coli [19])
H-AARIILRWRFR-NH2	Active	Active	Active	4	4	Active	<=80%	Active	Active	99%	3000 a.u.	Active	Active	Active	Active	Active	Active	Active	–	–
CC[C@H](C)[C@H](NC(=O)CN)C(=O)NCC(=O)N[C@@H](C)C(=O)N[C@H](C(=O)N[C@@H](CC(C)C)C(=O)N[C@@H](CCCCN)C(=O)N[C@H](C(=O)N[C@@H](CC(C)C)C(=O)N[C@H](C(=O)N[C@H](C(=O)NCC(=O)N[C@@H](CC(C)C)C(=O)N1CCC[C@H]1C(=O)N[C@@H](C)C(=O)N[C@@H](CC(C)C)C(=O)N[C@H](C(=O)N[C@@H](CO)C(=O)N[C@@H](Cc1c[nH]c2ccccc12)C(=O)N[C@H](C(=O)N[C@@H](CCCCN)C(=O)N[C@@H](CCCNC(=N)N)C(=O)N[C@@H](CCCCN)C(=O)N[C@@H](CCCNC(=N)N)C(=O)N[C@@H](CCC(N)=O)C(=O)N[C@@H](CCC(N)=O)C(N)=O)[C@@H](C)CC)[C@@H](C)CC)[C@@H](C)O)[C@@H](C)O)C(C)C)C(C)C [MELITTIN]	–	–	–	–	–	–	–	–	–	–	–	–	–	–	–	–	–	–	Active	Active
